Results from ChEMBL document CHEMBL4387708, “Enhancement of Benzothiazoles as Pteridine Reductase-1 Inhibitors for the Treatment of Trypanosomatidic Infections” (J Med Chem, 2019).
In brackets after ≈: the same amount, converted by molar mass.

Legend:
Trypanosoma cruzi = test: Growth inhibition of trypomastigote form of Trypanosoma cruzi Y infected in human U2OS cells at 50 uM measured after 72 hrs by DRAQ5 DNA dye based confocal microscopic analysis relative to control; assay type: organism-based; conditions: Trypanosoma cruzi, Y, U2OS, read-out: GI
Pteridine reductase 1 = target: T1, Pteridine reductase 1 (Leishmania major, UniProt Q01782); test: Inhibition of Leishmania major pteridine reductase 1 using di-hydrobiopterine as substrate in presence of NADPH; conditions: read-out: IC50
T1 sequence (Q01782 whole entry): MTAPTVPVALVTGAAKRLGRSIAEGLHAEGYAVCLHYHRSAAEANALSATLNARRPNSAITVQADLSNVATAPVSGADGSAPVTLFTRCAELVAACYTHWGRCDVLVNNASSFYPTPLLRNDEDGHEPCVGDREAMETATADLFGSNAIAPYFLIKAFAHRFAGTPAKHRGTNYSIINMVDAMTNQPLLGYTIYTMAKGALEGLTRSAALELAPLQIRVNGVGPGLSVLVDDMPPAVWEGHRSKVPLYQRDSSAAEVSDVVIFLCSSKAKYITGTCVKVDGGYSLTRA
In short: (§1)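 Photometric PTR1 assay with NADPH and dihydrobiopterin substrate. H₄B formation is coupled non-enzymatically to cytochrome c reduction, read as signal increase at 550 nm.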

Trypanosoma brucei [1] = test: Inhibition of N-terminal His-tagged Trypanosoma brucei pteridine reductase 1 at 50 uM using di-hydrobiopterine as substrate measured at 1 min interval for 50 mins in presence of NADPH relative to control; in short: as §1
Trypanosoma brucei [2] = test: Growth inhibition of Trypanosoma brucei bloodstream forms measured after 72 hrs by resazurin-based fluorescence assay; assay type: organism-based
In short: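 Mid-log bloodstream-form T. brucei were seeded at a final 5 x 10^3/mL in supplemented HMI-9 with serial compound dilutions. Cultures ran 72 h at 37 °C, 5% CO₂, then 4 h more after resazurin. Fluorescence was read at ex 540/em 620 nm, and EC₅₀ was fitted by non-linear regression.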

[3] = target: T2, Pteridine reductase 1 (Leishmania major) (UniProt Q01782); test: Inhibition of Leishmania major pteridine reductase 1 at 50 uM using di-hydrobiopterine as substrate in presence of NADPH relative to control; in short: as §1
T2 sequence (whole entry): T1 sequence (Q01782 whole entry)

Trypanosoma brucei [4] = test: Growth inhibition of Trypanosoma brucei bloodstream forms at 10 uM measured after 72 hrs by resazurin-based fluorescence assay relative to control; assay type: organism-based; conditions: Trypanosoma brucei, read-out: GI
Trypanosoma brucei [5] = test: Inhibition of PTR1 in Trypanosoma brucei bloodstream forms assessed as potentiation of methotrexate-induced parasitic cell growth inhibition at 10 uM measured after 72 hrs by resazurin-based fluorescence assay (reference value: 19 +/- 6%)
In short: (§2)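 Bloodstream-form T. brucei resazurin assay: 72 h at 37 °C, 5% CO₂, then fluorescence at ex 540/em 620 nm. Benzothiazole was tested at 10 μM alone and with 4 μM methotrexate. The index is the combination's activity divided by the sum of the activities of 10 μM benzothiazole and 4 μM methotrexate given separately.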

Trypanosoma brucei [6] = test: Inhibition of PTR1 in Trypanosoma brucei bloodstream forms assessed as potentiation of methotrexate-induced parasitic cell growth inhibition by measuring potentiation index at 10 uM measured after 72 hrs by resazurin-based fluorescence assay relative to control (methotrexate); assay type: functional; in short: as §2
Cytochrome P450 1A2 = target: T3, Cytochrome P450 1A2 (Homo sapiens, UniProt P05177); test: Inhibition of human CYP1A2 expressed in baculovirus infected insect cells using beetle D-luciferin as substrate preincubated for 30 mins followed by NADPH addition and measured after 30 mins by CYP450-Glo assay
T3 sequence (P05177 whole entry): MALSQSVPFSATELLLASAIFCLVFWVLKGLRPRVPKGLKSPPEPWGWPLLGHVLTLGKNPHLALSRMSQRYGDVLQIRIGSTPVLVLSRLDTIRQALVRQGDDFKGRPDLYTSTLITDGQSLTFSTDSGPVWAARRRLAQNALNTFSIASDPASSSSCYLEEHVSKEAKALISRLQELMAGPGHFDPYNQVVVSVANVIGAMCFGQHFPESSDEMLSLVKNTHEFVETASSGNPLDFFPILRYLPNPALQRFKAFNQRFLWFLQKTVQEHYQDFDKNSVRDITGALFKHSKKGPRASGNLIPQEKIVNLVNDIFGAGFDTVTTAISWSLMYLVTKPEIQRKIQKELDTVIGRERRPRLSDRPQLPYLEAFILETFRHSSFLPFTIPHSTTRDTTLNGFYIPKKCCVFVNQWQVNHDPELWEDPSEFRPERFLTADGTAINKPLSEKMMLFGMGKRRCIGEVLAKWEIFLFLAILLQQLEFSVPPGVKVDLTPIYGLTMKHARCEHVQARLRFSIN

[7] = Cytotoxicity against human U2OS cells assessed as reduction in cell number; assay type: cell-based
[8] = Thermodynamic solubility of the compound in pure water after 24 hrs by spectrophotometric method; assay type: physicochemical; conditions: read-out: Therm_solubility
In short: (§3)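 Over-saturated suspensions (theoretical maximum 100 µg/mL) in water, PBS, PBS + 10% DMSO or PBS + 50% DMSO were stirred at 1200 rpm for 24 h at 25 °C. They were filtered at 0.2 µm and diluted 1:1 with ACN. Concentration was quantified by UV using a molar extinction coefficient determined at 340 nm.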

[9] = Thermodynamic solubility of the compound in phosphate buffered saline after 24 hrs by spectrophotometric method; assay type: physicochemical; conditions: read-out: Therm_solubility; in short: as §3
[10] = Thermodynamic solubility of the compound in phosphate buffered saline/50%DMSO after 24 hrs by spectrophotometric method; assay type: physicochemical; conditions: read-out: Therm_solubility; in short: as §3
CYP1A2 = test: Selectivity index ratio of IC50 for CYP1A2 (unknown origin) to EC50 for growth inhibition of Trypanosoma brucei bloodstream forms; assay type: toxicity; conditions: read-out: Ratio IC50/EC50
CYP2C9 = test: Selectivity index ratio of IC50 for CYP2C9 (unknown origin) to EC50 for growth inhibition of Trypanosoma brucei bloodstream forms; assay type: toxicity; conditions: read-out: Ratio IC50/EC50
CYP2D6 = test: Selectivity index ratio of IC50 for CYP2D6 (unknown origin) to EC50 for growth inhibition of Trypanosoma brucei bloodstream forms; assay type: toxicity; conditions: read-out: Ratio IC50/EC50
CYP3A4 = test: Selectivity index ratio of IC50 for CYP3A4 (unknown origin) to EC50 for growth inhibition of Trypanosoma brucei bloodstream forms; assay type: toxicity; conditions: read-out: Ratio IC50/EC50
[11] = Cmax in BALB/c mouse at 20 mg/kg, po by LC-MS analysis; assay type: ADME, organism-based; parameters: dose 20 mg/kg, route oral; conditions: in vivo
In short: (§4)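 Snapshot PK in healthy BALB/c mice. Free compound given in 8% DMSO at 1 mg/kg IV or 20 mg/kg per os; for the formulated arm it was solubilized with hydroxypropyl-β-cyclodextrin (50%) and given at 20 mg/kg per os. Plasma levels were quantified by LC-MS on a C18 column with triple-quadrupole ESI detection in positive ion mode.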

[12] = AUC in BALB/c mouse at 1 mg/kg, iv by LC-MS analysis; assay type: ADME, organism-based; conditions: in vivo; in short: as §4
[13] = AUC in BALB/c mouse at 20 mg/kg, po by LC-MS analysis; assay type: ADME, organism-based; conditions: in vivo; in short: as §4
[14] = Half-life in BALB/c mouse at 20 mg/kg, po co-formulated with hydroxypropyl-beta-cyclodextrin by LC-MS analysis; assay type: ADME, organism-based; conditions: in vivo; in short: as §4
[15] = Clearance in BALB/c mouse at 20 mg/kg, po by LC-MS analysis; assay type: ADME, organism-based; conditions: in vivo; in short: as §4
[16] = Clearance in BALB/c mouse at 20 mg/kg, po co-formulated with hydroxypropyl-beta-cyclodextrin by LC-MS analysis; assay type: ADME, organism-based; conditions: in vivo; in short: as §4

IC50 (Pteridine reductase 1): 61.3 µM
inhibition (Trypanosoma brucei [1]): > 60%
EC50 (Trypanosoma brucei [2]): 7 µM
inhibition [3]: > 60%
growth inhibition (GI) (Trypanosoma brucei [5]): 30%
IC50 (Cytochrome P450 1A2): > 25 µM
solubility thermodynamic at 24 h [8]: 13.1 µg/mL (≈ 46.3 µM)
solubility thermodynamic at 24 h [9]: 10.9 µg/mL (≈ 38.6 µM)
solubility thermodynamic at 24 h [10]: > 100 µg/mL
Cmax [11]: 826 ng/mL
AUC [12]: 1057 ng·h/mL
AUC [13]: 4690 ng·h/mL
half-life [14]: 34.8 h
CL/F [15]: 68 mL/min/kg
CL/F [16]: 41 mL/min/kg
Compound: Nc1nc2ccc(C(=O)NCc3ccccc3)cc2s1
inhibition at 50 µM (Trypanosoma cruzi): 51.3%
inhibition at 10 µM (Trypanosoma brucei [4]): > 60%
Ratio (Trypanosoma brucei [6]): 1.6
GI50 [7]: > 25 µM
selectivity ratio (CYP1A2): > 10
selectivity ratio (CYP2C9): > 10
selectivity ratio (CYP2D6): > 10
selectivity ratio (CYP3A4): > 10
